# Active and inactive are the calls of the source. The rule behind the calls is not given here.
# What was measured:
# [1] = target: T1, G-protein coupled receptor 35 (Homo sapiens, UniProt Q9HC97); experiment: Agonist activity at human GPR35 expressed in CHO-K1 cells after 90 mins by beta-arrestin 2 recruitment assay; assay type: cell-based
# [2] = target: T1, G-protein coupled receptor 35; experiment: Agonist activity at GPR35 in human HT-29 cells assessed as induction of cell desensitization to 1 uM zaprinast preincubated for 1 hr followed by zaprinast stimulation measured after 8 minutes by DMR assay; assay type: cell-based
# Procedure, shortened: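 Desensitization format in HT-29 cells on resonant waveguide grating biosensor plates, held in HBSS. […] Mean ± sd, two independent measurements, each with four replicates (n=8).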
# [3] = target: T1, G-protein coupled receptor 35; experiment: Agonist activity at GPR35 in human HT-29 cells in presence of antagonist ML-145 by DMR assay; assay type: cell-based
# Procedure, shortened: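 HT-29 DMR antagonist format: ML-145 was titrated against the coumarin agonist, each agonist given at its EC80–EC100 dose. Cells were kept in HBSS and equilibrated 1 h in the reader. IC50 was calculated from the DMR amplitude at 8 min post-stimulation. Mean ± sd, two independent measurements × four replicates (n=8).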
# [4] = target: T1, G-protein coupled receptor 35; experiment: Agonist activity at GPR35 in human HT-29 cells by DMR assay; assay type: cell-based
# Procedure, shortened: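 HT-29 cells with endogenous GPR35, grown in McCoy's 5A with 10% FBS at 37 °C/5% CO2, seeded overnight to a confluent monolayer on resonant waveguide grating biosensor plates. Cells were washed, kept in HBSS for 1 h in the reader, and given a 2 min baseline before compound addition. Mean ± sd, two independent runs × four replicates (n=8).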
# [5] = target: T1, G-protein coupled receptor 35; experiment: Agonist activity at TEV protease cleavage site linked GAL4-VP16-fused GPR35 in human Tango GPR35-bla U2OS cells assessed as induction of TEV protease-tagged beta-arrestin recruitment incubated for 5 hrs by beta-lactamase reporter gene assay
# [6] = target: T1, G-protein coupled receptor 35; experiment: Agonist activity at TEV protease cleavage site linked GAL4-VP16-fused GPR35 in human Tango GPR35-bla U2OS cells assessed as induction of TEV protease-tagged beta-arrestin recruitment incubated for 5 hrs by beta-lactamase reporter gene assay relative to zaprinast
# [7] = target: Histamine H1 receptor (Homo sapiens) (UniProt P35367); experiment: Agonist activity at histamine H1 receptor in human A431 cells at 1 uM preincubated for 1 hr followed by histamine addition by DMR assay; assay type: cell-based
# [8] = target: T2, Type-1 angiotensin II receptor (Homo sapiens) (UniProt P30556); experiment: Agonist activity at angiotensin AT1 receptor in human A549 cells at 1 uM preincubated for 1 hr followed by angiotensin 2 addition by DMR assay; assay type: cell-based
# T2 sequence (whole entry): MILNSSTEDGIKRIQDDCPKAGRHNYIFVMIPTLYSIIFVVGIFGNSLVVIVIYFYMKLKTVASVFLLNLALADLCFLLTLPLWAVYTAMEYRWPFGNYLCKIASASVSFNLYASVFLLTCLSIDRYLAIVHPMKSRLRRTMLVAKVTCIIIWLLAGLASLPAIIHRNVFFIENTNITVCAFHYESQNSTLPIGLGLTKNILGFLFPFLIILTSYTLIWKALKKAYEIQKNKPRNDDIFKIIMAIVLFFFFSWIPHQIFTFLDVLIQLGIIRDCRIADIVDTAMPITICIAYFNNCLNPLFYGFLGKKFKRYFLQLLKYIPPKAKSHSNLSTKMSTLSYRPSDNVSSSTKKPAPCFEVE
# [9] = target: T3, B2 bradykinin receptor (Homo sapiens) (UniProt P30411); experiment: Agonist activity at bradykinin B2 receptor in human A549 cells at 1 uM preincubated for 1 hr followed by bradykinin addition by DMR assay; assay type: cell-based
# T3 sequence (whole entry): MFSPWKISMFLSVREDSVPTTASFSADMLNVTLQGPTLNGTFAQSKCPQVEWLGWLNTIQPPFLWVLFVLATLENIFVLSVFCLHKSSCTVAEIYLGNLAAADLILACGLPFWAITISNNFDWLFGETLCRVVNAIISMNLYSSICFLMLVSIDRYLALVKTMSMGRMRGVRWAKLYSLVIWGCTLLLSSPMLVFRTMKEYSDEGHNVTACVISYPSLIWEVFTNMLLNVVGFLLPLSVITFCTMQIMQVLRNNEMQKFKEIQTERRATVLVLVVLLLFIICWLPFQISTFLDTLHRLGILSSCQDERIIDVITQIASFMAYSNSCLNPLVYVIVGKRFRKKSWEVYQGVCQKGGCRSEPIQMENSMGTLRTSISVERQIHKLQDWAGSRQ
# [10] = target: Hydroxycarboxylic acid receptor 2 (Homo sapiens) (UniProt Q8TDS4); experiment: Agonist activity at GPR109a receptor in human A431 cells at 1 uM preincubated for 1 hr followed by niacin addition by DMR assay; assay type: cell-based
# [11] = target: Beta-2 adrenergic receptor (Homo sapiens) (UniProt P07550); experiment: Agonist activity at beta2 adrenergic receptor in human A431 cells at 1 uM preincubated for 1 hr followed by epinephrine addition by DMR assay; assay type: cell-based
# [12] = target: T1, G-protein coupled receptor 35; experiment: Agonist activity at human GPR35 expressed in CHO-K1 cells by DMR assay; assay type: cell-based
# T1 sequence (Q9HC97 whole entry): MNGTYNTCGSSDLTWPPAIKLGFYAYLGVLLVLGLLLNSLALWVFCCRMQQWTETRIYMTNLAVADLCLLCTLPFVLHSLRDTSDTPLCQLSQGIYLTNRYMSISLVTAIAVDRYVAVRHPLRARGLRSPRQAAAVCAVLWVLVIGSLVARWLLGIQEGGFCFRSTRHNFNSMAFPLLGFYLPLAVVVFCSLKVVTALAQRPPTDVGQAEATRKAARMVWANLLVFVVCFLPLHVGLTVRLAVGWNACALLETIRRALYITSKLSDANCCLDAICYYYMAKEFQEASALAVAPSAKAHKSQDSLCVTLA
# Beta-2 adrenergic receptor (Homo sapiens), sequence (P07550 whole entry, looked up): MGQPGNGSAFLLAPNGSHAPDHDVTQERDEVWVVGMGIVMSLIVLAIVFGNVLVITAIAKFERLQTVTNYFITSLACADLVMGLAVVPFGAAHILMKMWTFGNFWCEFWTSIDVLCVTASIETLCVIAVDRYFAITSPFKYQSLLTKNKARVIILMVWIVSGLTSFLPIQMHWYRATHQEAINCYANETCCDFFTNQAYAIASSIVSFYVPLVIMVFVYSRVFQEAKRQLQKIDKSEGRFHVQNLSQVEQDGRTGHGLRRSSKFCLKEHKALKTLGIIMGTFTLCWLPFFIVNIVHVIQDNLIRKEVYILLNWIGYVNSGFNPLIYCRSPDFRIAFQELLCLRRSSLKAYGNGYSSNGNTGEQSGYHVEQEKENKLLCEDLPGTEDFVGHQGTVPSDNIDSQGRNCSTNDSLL
# Hydroxycarboxylic acid receptor 2 (Homo sapiens), sequence (Q8TDS4 whole entry): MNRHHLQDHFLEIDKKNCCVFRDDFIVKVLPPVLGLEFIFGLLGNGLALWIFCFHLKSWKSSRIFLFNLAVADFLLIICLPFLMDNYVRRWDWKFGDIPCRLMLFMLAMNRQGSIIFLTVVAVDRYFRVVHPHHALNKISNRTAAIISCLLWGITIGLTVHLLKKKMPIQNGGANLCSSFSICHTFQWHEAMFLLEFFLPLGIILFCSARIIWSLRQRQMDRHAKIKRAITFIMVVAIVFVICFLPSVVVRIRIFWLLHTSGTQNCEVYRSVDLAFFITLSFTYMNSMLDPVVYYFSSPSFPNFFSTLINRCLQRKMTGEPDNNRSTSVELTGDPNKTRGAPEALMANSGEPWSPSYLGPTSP
# Histamine H1 receptor (Homo sapiens), sequence (P35367 whole entry): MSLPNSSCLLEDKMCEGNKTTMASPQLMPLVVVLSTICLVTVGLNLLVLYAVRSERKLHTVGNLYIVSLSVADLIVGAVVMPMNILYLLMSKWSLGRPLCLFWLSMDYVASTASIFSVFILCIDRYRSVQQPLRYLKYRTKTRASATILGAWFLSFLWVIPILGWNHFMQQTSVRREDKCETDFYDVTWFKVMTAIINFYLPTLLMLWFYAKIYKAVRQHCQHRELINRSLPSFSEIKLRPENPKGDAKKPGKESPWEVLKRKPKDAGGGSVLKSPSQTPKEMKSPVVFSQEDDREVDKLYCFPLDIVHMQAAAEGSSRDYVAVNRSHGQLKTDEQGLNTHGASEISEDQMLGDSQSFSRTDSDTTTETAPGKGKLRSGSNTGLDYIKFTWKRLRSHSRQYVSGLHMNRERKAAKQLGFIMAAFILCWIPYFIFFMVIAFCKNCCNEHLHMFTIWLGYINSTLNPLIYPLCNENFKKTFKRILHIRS
Activity [3],EC50 ([4]; read-out: EC50) [nM],Structure (SMILES),IC50 [2] [nM],further results
,,N#Cc1cc(NC(=O)C(=O)O)c(Cl)c(NC(=O)C(=O)O)c1 [LODOXAMIDE],,EC50 [1]: 4000 nM
inactive,1750,O=C(O)c1cc2cc(Br)cc(Br)c2oc1=O,1080,
inactive,8220,COc1c(Br)cc2cc(C#N)c(=O)oc2c1Br,590,
inactive,51,O=C(O)c1cc2cc(Br)c(O)c([N+](=O)[O-])c2oc1=O,31,EC50 [5]: 479 nM; Efficacy [6]: 111%
,,N#Cc1cc2ccccc2oc1=O,,EC50 [4]: Not Active
inactive,1410,COc1c(Br)cc2cc(-c3nnn[nH]3)c(=O)oc2c1Br,460,EC50 [5]: 14100 nM; Efficacy [6]: 86.4%
inactive,2660,COc1c(Br)cc2cc(-c3nnn[nH]3)c(=O)oc2c1[N+](=O)[O-],2820,
inactive,4270,O=C(O)c1cc2cc(Br)cc([N+](=O)[O-])c2oc1=O,3750,
inactive,330,O=c1oc2c([N+](=O)[O-])cc(Br)cc2cc1-c1nnn[nH]1,330,
inactive,14800,COc1cc2oc(=O)c(-c3nnn[nH]3)cc2cc1Br,14100,
inactive,710,O=c1oc2cc(O)c(Br)cc2cc1-c1nnn[nH]1,483,
inactive,68,O=c1oc2c(Br)c(O)c(Br)cc2cc1-c1nnn[nH]1,23,EC50 [5]: 1540 nM; EC50 ([4]; read-out: pEC50 (converted)): 66.7 nM; Efficacy [6]: 126%
inactive,21400,N#Cc1cc2cc(Cl)ccc2oc1=O,21400,
inactive,6760,O=c1oc2ccccc2cc1-c1nn[nH]n1,5080,
inactive,150,O=C(O)c1cc2cc(Br)c(O)c(Br)c2oc1=O,56,EC50 [5]: 3630 nM; Efficacy [6]: 168%
inactive,10800,O=C(O)c1cc2cc(Br)ccc2oc1=O,11300,
inactive,9270,N#Cc1cc2cc(Br)c(O)cc2oc1=O,9330,

Activity [3],EC50 ([4]; read-out: EC50) [nM],Structure (SMILES),IC50 [2] [nM],further results
inactive,14,O=c1oc2c([N+](=O)[O-])c(O)c([N+](=O)[O-])cc2cc1-c1nnn[nH]1,13,EC50 [5]: 288 nM; Efficacy [6]: 107%
inactive,13500,O=C(O)c1cc2cc(Cl)ccc2oc1=O,13200,
inactive,700,N#Cc1cc2cc(Br)cc([N+](=O)[O-])c2oc1=O,650,
inactive,4340,O=C(O)c1cc2cc(Br)c(O)cc2oc1=O,3760,
inactive,92300,O=C(O)c1cc2ccccc2oc1=O [COUMARIN-3-CARBOXYLIC ACID],100000,
inactive,2910,COc1c(Br)cc2cc(C#N)c(=O)oc2c1[N+](=O)[O-],1690,
inactive,2020,O=C(O)c1cc2cc(Cl)cc(Cl)c2oc1=O,2300,
inactive,8610,N#Cc1cc2cc(Cl)cc(Cl)c2oc1=O,8610,
,,CC(C)c1ccc2oc3nc(N)c(C(=O)O)cc3c(=O)c2c1 [AMLEXANOX],,EC50 [1]: 4000 nM
inactive,17700,N#Cc1cc2cc(Br)cc(Br)c2oc1=O,14900,
inactive,5.8,O=c1oc2c([N+](=O)[O-])c(O)c(Br)cc2cc1-c1nnn[nH]1,8.6,Activity [7]: inactive; Activity [8]: inactive; Activity [9]: inactive; Activity [2]: Dose-dependent effect; Activity [10]: inactive; Activity [11]: inactive; EC50 [5]: 197 nM; Efficacy [6]: 104%
inactive,930,O=c1oc2c(Br)cc(Br)cc2cc1-c1nnn[nH]1,380,EC50 [5]: 7050 nM; Efficacy [6]: 81.3%
,,CCCOc1ccccc1-c1nc2[nH]nnc2c(=O)[nH]1,,Efficacy [6]: 100%
inactive,890,COc1c(Br)cc2cc(C(=O)O)c(=O)oc2c1Br,750,
,,O=C(O)c1cc(=O)c2c(OCC(O)COc3cccc4oc(C(=O)O)cc(=O)c34)cccc2o1 [CROMOLYN],,EC50 [12]: 52 nM; EC50 [1]: 7000 nM
inactive,2330,N#Cc1cc2cc(Br)c(O)c(Br)c2oc1=O,2890,
